A selection: hits, their analogues and other compounds. The true share with any hit is near 3.8%.
KCNK9 inh = KCNK9 potassium channel inhibitors, primary screen, HEK293 cells, thallium flux. Potassium channel subfamily K member 9 (Homo sapiens), Q9NPC2. FluxOR thallium flux fluorescence; hits give low values. hit rate 1.2% among 310,000. B-score at 10 µM. AID 488922, 2010;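 active = ratio B-score over 3 SD below the library mean, with starting fluorescence within 5 SD of its mean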;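 note: negative B-score means less thallium flux so channel inhibition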
Target sequence (Q9NPC2 whole entry, looked up): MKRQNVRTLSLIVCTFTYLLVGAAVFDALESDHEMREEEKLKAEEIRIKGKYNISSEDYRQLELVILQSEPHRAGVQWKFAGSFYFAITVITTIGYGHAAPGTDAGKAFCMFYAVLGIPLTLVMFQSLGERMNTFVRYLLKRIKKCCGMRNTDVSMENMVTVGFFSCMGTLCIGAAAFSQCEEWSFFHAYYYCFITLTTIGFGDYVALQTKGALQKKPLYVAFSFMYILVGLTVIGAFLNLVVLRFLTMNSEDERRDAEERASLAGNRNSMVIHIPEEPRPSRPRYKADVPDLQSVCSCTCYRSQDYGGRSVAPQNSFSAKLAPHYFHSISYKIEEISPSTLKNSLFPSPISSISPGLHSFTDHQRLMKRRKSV
KCNQ1 inh = inhibitors of human KCNQ1 channel, primary screen, cell-based, thallium flux, high-throughput. Potassium voltage-gated channel subfamily KQT member 1 (Homo sapiens), P51787. CHO-K1 KCNQ1, FluxOR thallium flux fluorescence; hits give high values. B-score at 10 µM. hit rate 1.3% among 310,000. AID 2642, 2010;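 active = compounds whose thallium flux B-score, printed positive for inhibition, exceeds three library SD while starting fluorescence stays within three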;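 note: channel opened by potassium depolarization with thallium stimulus after 20 min compound exposure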
KCNQ1 act = potentiators or activators of KCNQ1 channel, primary screen, cell-based, thallium flux, high-throughput; B-score at 10 µM; hit rate 0.35% among 310,000; CHO-K1 KCNQ1, thallium flux FluxOR fluorescence; hits give high values; AID 2648, 2010;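 active = fluorescence ratio B-score, a plate-corrected score, at least three library SD, with initial intensity B-score within 5 SD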
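Assay system: stable KCNQ1 CHO-K1 line; medium: assay buffer, equal DMSO in all wells; timing: 90 min dye loading and 20 min compound exposure, both at room temperature; technique: kinetic FluxOR thallium fluorescence, 10-s 1-Hz baseline, 110-s post-stimulus read; read-out basis: B score of baseline-normalized fluorescence ratio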
KCNK3 inh = human KCNK3 channel inhibitors, primary screen, CHO cells, FluxOR thallium flux, B-score. AID 602410, 2012. B-score at 10 µM. hit rate 0.84% among 340,000. FluxOR fluorescence; hits give low values. Potassium channel subfamily K member 3 (Homo sapiens), O14649;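 active = B-score under library mean minus 4 SD, starting fluorescence ratio at most library mean plus 5 SD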;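 note: more negative B-score means stronger inhibition of thallium flux through KCNK3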
Kir21 block = inhibitors of mouse Kir2.1 inward-rectifier potassium channel; Inward rectifier potassium channel 2 (Mus musculus), P35561; HEK293-Kir2.1, FluxOR thallium flux fluorescence; hits give low values; B-score at 10 µM; hit rate 0.85% among 310,000;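 active = fluorescence ratio B-score at or below minus 3 SD of library scores, with starting-brightness B-score within 2 SD, cut at about -4.2 in these data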;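 note: channel flux triggered by added potassium and thallium sulfate stimulus; B-score of peak minus minimum fluorescence over baseline after thallium stimulus; more negative B-score means stronger Kir2.1 block with less thallium influx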
hERG rescue = hERG rescue from dofetilide block, primary screen, cell-based, CHO-hERG, FluxOR thallium flux, dofetilide IC70. dofetilide IC70 present. activation (rescue from dofetilide block), less the hit threshold, % at 10 µM. hit rate 0.51% among 310,000;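 active = activation above the mean of controls blocked by dofetilide plus 5 SD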;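 note: thallium influx through hERG after potassium depolarization seen as dye fluorescence rise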
KCNK9 inh conf = KCNK9 potassium channel inhibitors, confirmation, HEK293 cells, thallium flux, duplicate; shares compounds with KCNK9 inh; FluxOR thallium flux fluorescence; inhibition, % at 10 µM; hit rate 43% among 4,900; AID 492992, 2010;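 active = thallium signal inhibited by more than 5 SD of the compound-free buffer control wells, on both duplicate plates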;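 note: 0% = assay buffer control wells without compound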
Kir2-1 spec = mouse Kir2.1 channel inhibition, confirmation, selectivity assay for KCNK9 modulator project, cell-based, HEK293, thallium flux; shares compounds with KCNK9 inh; Kir2.1 cells, FluxOR thallium flux fluorescence; inhibition, % at 10 µM; hit rate 4% among 4,900; AID 492993, 2010;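 active = thallium signal drop more than 5 SD beyond the mean of the no-compound control wells, seen in both duplicate plates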;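 note: signal is fluorescence rise after thallium addition divided by baseline fluorescence; plate controls were assay buffer only for no effect and full block by chlorpromazine control for full effect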
KCNK9 uninduced = thallium flux in non-induced HEK293 cells, confirmation, counter-screen for KCNK9 inhibitor project, cell-based, second counter screen, non-induced KCNK9-HEK293 | AID 492997, 2010 | shares compounds with KCNK9 inh | hit rate 40% among 4,900 | FluxOR thallium flux | inhibition, % at 10 µM;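 active = thallium signal drop beyond 5 SD of the untreated control mean, on both duplicate plates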;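 note: plate controls were buffer only IC0 wells for no effect and SID17386958 at its maximal inhibitory level for full effect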
Active calls of the source: *.

Results for COc1ccc(-n2c(Cc3cccn3C)nnc2SCC(=O)Nc2cccc(Cl)c2)cc1 ?
KCNK9 inh: inactive; KCNQ1 inh: inactive; KCNQ1 act: inactive; KCNK3 inh: inactive; Kir21 block: 1.8; hERG rescue: -3; KCNK9 inh conf: inactive; Kir2-1 spec: inactive; KCNK9 uninduced: inactive

What do the screens show for `CCOc1ccccc1NC(=O)Cc1coc2ccc(C)cc12`?
KCNK9 inh: -11*; KCNQ1 inh: inactive; KCNQ1 act: inactive; KCNK3 inh: inactive; Kir21 block: -1.2; hERG rescue: -3; KCNK9 inh conf: 25%*; Kir2-1 spec: inactive; KCNK9 uninduced: 43%*

How did COc1ccccc1C(CNC(=O)C1CCN(C(=O)Nc2ccccc2)CC1)N1CCCC1 (configuration not stated) do in these assays?
KCNK3 inh: inactive

How did COC(=O)c1sccc1NC(=O)c1ccnn1C do in these assays?
KCNK9 inh: inactive; KCNQ1 inh: inactive; KCNQ1 act: inactive; KCNK3 inh: inactive; Kir21 block: 0.02; hERG rescue: -6

What do the screens show for `Cc1ccc(Cn2c(NS(=O)(=O)c3ccccc3)nc3ccccc32)cc1`?
KCNK9 inh: inactive; KCNQ1 inh: inactive; KCNQ1 act: inactive; KCNK3 inh: inactive; Kir21 block: -0.05; hERG rescue: -6

How did Cc1ccc(C)c(N2CCN(CC3CC=CCC3)CC2)c1 (configuration not stated) do in these assays?
KCNK9 inh: inactive; KCNQ1 inh: inactive; KCNQ1 act: inactive; KCNK3 inh: inactive; Kir21 block: -0.2; hERG rescue: 4; KCNK9 inh conf: inactive; Kir2-1 spec: inactive; KCNK9 uninduced: inactive

What do the screens show for `C=C(C)C(COc1c2occc2cc2ccc(=O)oc12)OC(C)(C)C(O)COc1c2occc2cc2ccc(=O)oc12` (configuration not stated)?
KCNK3 inh: inactive

What do the screens show for `N#CC(C#N)=C1C=CC=CN1/C(=C\c1ccco1)C(=O)c1ccccc1`?
KCNK3 inh: inactive

Results for COc1ccc(C(C)=O)cc1CSc1nc2ccccc2c(=O)n1-c1ccccc1C ?
KCNK9 inh: -9*; KCNQ1 inh: inactive; KCNQ1 act: inactive; KCNK3 inh: inactive; Kir21 block: -0.79; hERG rescue: -5; KCNK9 inh conf: 32%*; Kir2-1 spec: inactive; KCNK9 uninduced: 32%*

What do the screens show for `COc1ccc(-c2cc(C(=O)N3CCN(C(c4ccccc4)c4ccccc4)CC3)no2)cc1OC`?
KCNK9 inh: inactive; KCNQ1 inh: inactive; KCNQ1 act: inactive; KCNK3 inh: inactive; Kir21 block: 0.83; hERG rescue: -10

Results for COc1ccc(-c2cc(C(=O)N3CCN(C(c4ccccc4)c4ccccc4)CC3)no2)cc1 ?
KCNK9 inh: inactive; KCNQ1 inh: inactive; KCNQ1 act: inactive; KCNK3 inh: inactive; Kir21 block: 0.71; hERG rescue: -14

What do the screens show for `CC1CCCN(c2nc(-c3cccnc3)nc3scc(-c4ccccc4)c23)C1` (configuration not stated)?
KCNK9 inh: -9.1*; KCNQ1 inh: inactive; KCNQ1 act: inactive; KCNK3 inh: inactive; Kir21 block: -0.22; hERG rescue: -15; KCNK9 inh conf: 35%*; Kir2-1 spec: inactive; KCNK9 uninduced: 35%*

Results for O=c1c2ccccc2n(CC(O)CN2CCOCC2)c2ccccc12 (configuration not stated) ?
KCNK9 inh: -14*; KCNQ1 inh: inactive; KCNQ1 act: inactive; KCNK3 inh: inactive; Kir21 block: 0.67; hERG rescue: -2; KCNK9 inh conf: 33%*; Kir2-1 spec: inactive; KCNK9 uninduced: inactive

What do the screens show for `CCOC(=O)C1=C(C)N=C2SC(CC)C(=O)N2C1c1cccc(F)c1` (configuration not stated)?
KCNK9 inh: -12*; KCNQ1 inh: inactive; KCNQ1 act: inactive; KCNK3 inh: inactive; Kir21 block: -1.1; hERG rescue: -12; KCNK9 inh conf: 36%*; Kir2-1 spec: inactive; KCNK9 uninduced: 34%*

How did Cc1cccc(N2CCN(C(=O)Cc3ccccc3[N+](=O)[O-])CC2)c1C do in these assays?
KCNK9 inh: inactive; KCNQ1 inh: inactive; KCNQ1 act: inactive; KCNK3 inh: inactive; Kir21 block: 0.01; hERG rescue: -3; KCNK9 inh conf: inactive; Kir2-1 spec: inactive; KCNK9 uninduced: inactive

Results for Cn1nnnc1SCC(=O)N1c2ccccc2Sc2ccccc21 ?
KCNK9 inh: inactive; KCNQ1 inh: inactive; KCNQ1 act: inactive; KCNK3 inh: inactive; Kir21 block: -1.3; hERG rescue: -3

Results for O=C(NCc1ccccc1)C1=C[C@H](C2CCCCC2)C[C@H](OCCCCO)O1 ?
KCNK9 inh: inactive; KCNQ1 inh: inactive; KCNQ1 act: inactive; KCNK3 inh: inactive; Kir21 block: -0.55; hERG rescue: -7; KCNK9 inh conf: inactive; Kir2-1 spec: inactive; KCNK9 uninduced: inactive

Results for COCCNC(=O)CN(C(=O)Cn1nnc2ccccc21)c1ccc(C)c(F)c1 ?
KCNK9 inh: inactive; KCNQ1 inh: inactive; KCNQ1 act: inactive; KCNK3 inh: inactive; Kir21 block: -0.89; hERG rescue: -14; KCNK9 inh conf: inactive; Kir2-1 spec: inactive; KCNK9 uninduced: inactive

Results for COc1ccc(F)cc1C(=O)C1CCCN(C(=O)c2cccc(N(C)C)c2)C1 (configuration not stated) ?
KCNK9 inh: inactive; KCNQ1 inh: inactive; KCNQ1 act: inactive; KCNK3 inh: inactive; Kir21 block: 0.06; hERG rescue: -17; KCNK9 inh conf: inactive; Kir2-1 spec: inactive; KCNK9 uninduced: inactive

What do the screens show for `Cc1ccc(N(CC(=O)NC(C)(C)C)C(=O)CCC(=O)Nc2nccs2)cc1C`?
KCNK9 inh: inactive; KCNQ1 inh: inactive; KCNQ1 act: inactive; KCNK3 inh: inactive; Kir21 block: 0.82; hERG rescue: -7

Assay outcomes deposited in PubChem BioAssay by Johns Hopkins Ion Channel Center.
